The source made the active and inactive calls. The rule behind the calls is not given here.
Tested on: not listed separately
Experiment: Cytotoxicity against human skin fibroblasts assessed as cell survival at 5 uM after 24 hrs by MTT assay relative to control
Set-up: species or system Skin fibroblast
Conditions: read-out: Survival
Summary of the method: (§1)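 Cells exposed to agent at 5 µM for 24 h, then growth and viability measured by MTT assay. Survival given as percent of untreated control.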

Compound | viability at 24 h, 5 µM [%]
COc1cc2c(cc1OC/C=C\Cn1cc(-c3ccccc3OC)nn1)N=C[C@@H]1CCCN1C2=O | 84.7
COc1ccc(-c2cn(C/C=C\COc3cc4c(cc3OC)C(=O)N3CCC[C@H]3C=N4)nn2)cc1 | 90.3

Tested on: A-375
Experiment: Induction of apoptosis in human A375 cells assessed as decrease in Bcl-XL protein level at 5 uM after 24 hrs by Western blotting analysis
Type: functional, cell-based
Conditions: not given
Summary of the method: (§2)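 Lysates from A375 cells exposed 24 h to 5 μM, or to a range of concentrations, immunoblotted with specific antibodies against Bcl-2, Bcl-xL, Bax, Bad, caspase-3 and PARP; actin probed as loading control; three separate experiments.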

Compound | Activity
COc1cc2c(cc1OC/C=C\Cn1cc(-c3ccccc3OC)nn1)N=C[C@@H]1CCCN1C2=O | Active
COc1ccc(-c2cn(C/C=C\COc3cc4c(cc3OC)C(=O)N3CCC[C@H]3C=N4)nn2)cc1 | Active

Tested on: A-375
Experiment: Cytotoxicity against human A375 cells assessed as cell survival after 12 to 24 hrs by MTT assay relative to control
Type: functional, cell-based
Conditions: not given
Summary of the method: (§3)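 A375 cells seeded at 10,000 per well, attached overnight, then exposed in triplicate to 0, 1, 3 or 5 μM for 0, 12 or 24 h; viability by MTT absorbance versus untreated control; IC50 taken as mean of dose-response curves from three experiments.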

Compound | Activity
COc1cc2c(cc1OC/C=C\Cn1cc(-c3ccccc3OC)nn1)N=C[C@@H]1CCCN1C2=O | Dose-dependent effect
COc1ccc(-c2cn(C/C=C\COc3cc4c(cc3OC)C(=O)N3CCC[C@H]3C=N4)nn2)cc1 | Dose-dependent effect

Tested on: A-375
Experiment: Cytotoxicity against human A375 cells assessed as cell survival at 1 to 5 uM after 12 hrs by MTT assay relative to control
Type: functional, cell-based
Conditions: not given
Summary of the method: as §3

Compound | Activity
COc1cc2c(cc1OC/C=C\Cn1cc(-c3ccccc3OC)nn1)N=C[C@@H]1CCCN1C2=O | inactive
COc1ccc(-c2cn(C/C=C\COc3cc4c(cc3OC)C(=O)N3CCC[C@H]3C=N4)nn2)cc1 | inactive

Tested on: A-375
Experiment: Upregulation of p53 mRNA expression in human A375 cells at 5 uM after 24 hrs by RT-PCR analysis
Type: functional, cell-based
Conditions: not given
Summary of the method: (§4)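 A375 cells treated 24 h at 5 μM; p53, p21, p27 and cyclin D1 transcripts quantified by qPCR, normalised to β-actin in each sample, compared with control.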

Compound | Activity
COc1cc2c(cc1OC/C=C\Cn1cc(-c3ccccc3OC)nn1)N=C[C@@H]1CCCN1C2=O | Active
COc1ccc(-c2cn(C/C=C\COc3cc4c(cc3OC)C(=O)N3CCC[C@H]3C=N4)nn2)cc1 | Active

Tested on: A-375
Experiment: Cell cycle arrest in human A375 cells assessed as accumulation at G2/M phase after 24 hrs by propidium iodide staining-based flow cytometry (reference value: 15.2 +/- 0.6%)
Type: functional
Conditions: not given

Compound | Activity [%]
COc1cc2c(cc1OC/C=C\Cn1cc(-c3ccccc3OC)nn1)N=C[C@@H]1CCCN1C2=O | 1.3
COc1ccc(-c2cn(C/C=C\COc3cc4c(cc3OC)C(=O)N3CCC[C@H]3C=N4)nn2)cc1 | 3.4

Tested on: A549
Experiment: Cytotoxicity against human A549 cells assessed as cell survival at 5 uM after 24 hrs by MTT assay relative to control
Type: functional
Conditions: A549, 24 h, read-out: Survival
Summary of the method: as §1

Compound | viability at 5 µM [%]
COc1cc2c(cc1OC/C=C\Cn1cc(-c3ccccc3OC)nn1)N=C[C@@H]1CCCN1C2=O | 102
COc1ccc(-c2cn(C/C=C\COc3cc4c(cc3OC)C(=O)N3CCC[C@H]3C=N4)nn2)cc1 | 98.2

Tested on: A-375
Experiment: Induction of apoptosis in human A375 cells assessed as increase in Bax protein level at 5 uM after 24 hrs by Western blotting analysis
Type: functional, cell-based
Conditions: not given
Summary of the method: as §2

Compound | Activity
COc1cc2c(cc1OC/C=C\Cn1cc(-c3ccccc3OC)nn1)N=C[C@@H]1CCCN1C2=O | Active
COc1ccc(-c2cn(C/C=C\COc3cc4c(cc3OC)C(=O)N3CCC[C@H]3C=N4)nn2)cc1 | Active

Tested on: A-375
Experiment: Downregulation of cyclin D1 mRNA expression in human A375 cells at 5 uM after 24 hrs by RT-PCR analysis
Type: functional, cell-based
Conditions: not given
Summary of the method: as §4

Compound | Activity
COc1cc2c(cc1OC/C=C\Cn1cc(-c3ccccc3OC)nn1)N=C[C@@H]1CCCN1C2=O | Active
COc1ccc(-c2cn(C/C=C\COc3cc4c(cc3OC)C(=O)N3CCC[C@H]3C=N4)nn2)cc1 | Active

Tested on: A-375
Experiment: Cytotoxicity against human A375 cells assessed as cell survival at 1 to 5 uM by MTT assay relative to control
Type: functional, cell-based
Conditions: TDE = time-dependent effect
Summary of the method: as §3

Compound | Activity
COc1cc2c(cc1OC/C=C\Cn1cc(-c3ccccc3OC)nn1)N=C[C@@H]1CCCN1C2=O | tde
COc1ccc(-c2cn(C/C=C\COc3cc4c(cc3OC)C(=O)N3CCC[C@H]3C=N4)nn2)cc1 | tde

Tested on: A-375
Experiment: Induction of apoptosis in human A375 cells assessed as decrease in Bcl-2 protein level at 5 uM after 24 hrs by Western blotting analysis
Type: functional, cell-based
Conditions: not given
Summary of the method: as §2

Compound | Activity
COc1cc2c(cc1OC/C=C\Cn1cc(-c3ccccc3OC)nn1)N=C[C@@H]1CCCN1C2=O | Active
COc1ccc(-c2cn(C/C=C\COc3cc4c(cc3OC)C(=O)N3CCC[C@H]3C=N4)nn2)cc1 | Active

Tested on: A-375
Experiment: Cell cycle arrest in human A375 cells assessed as accumulation at S phase after 24 hrs by propidium iodide staining-based flow cytometry (reference value: 11.8 +/- 0.1%)
Type: functional
Conditions: not given

Compound | Activity [%]
COc1cc2c(cc1OC/C=C\Cn1cc(-c3ccccc3OC)nn1)N=C[C@@H]1CCCN1C2=O | 5.1
COc1ccc(-c2cn(C/C=C\COc3cc4c(cc3OC)C(=O)N3CCC[C@H]3C=N4)nn2)cc1 | 7.2

Tested on: B16
Experiment: Cytotoxicity against mouse B16 cells assessed as cell survival at 5 uM after 24 hrs by MTT assay relative to control
Type: functional
Conditions: B16, 24 h, read-out: Survival
Summary of the method: as §1

Compound | viability at 5 µM [%]
COc1cc2c(cc1OC/C=C\Cn1cc(-c3ccccc3OC)nn1)N=C[C@@H]1CCCN1C2=O | 66.3
COc1ccc(-c2cn(C/C=C\COc3cc4c(cc3OC)C(=O)N3CCC[C@H]3C=N4)nn2)cc1 | 62.8

Tested on: A-375
Experiment: Upregulation of p21 mRNA expression in human A375 cells at 5 uM after 24 hrs by RT-PCR analysis
Type: functional, cell-based
Conditions: not given
Summary of the method: as §4

Compound | Activity
COc1cc2c(cc1OC/C=C\Cn1cc(-c3ccccc3OC)nn1)N=C[C@@H]1CCCN1C2=O | Active
COc1ccc(-c2cn(C/C=C\COc3cc4c(cc3OC)C(=O)N3CCC[C@H]3C=N4)nn2)cc1 | Active

Tested on: A-375
Experiment: Cell cycle arrest in human A375 cells assessed as accumulation at G1 phase after 24 hrs by propidium iodide staining-based flow cytometry (reference value: 65.3 +/- 0.1%)
Type: functional
Conditions: not given

Compound | Activity [%]
COc1cc2c(cc1OC/C=C\Cn1cc(-c3ccccc3OC)nn1)N=C[C@@H]1CCCN1C2=O | 81.9
COc1ccc(-c2cn(C/C=C\COc3cc4c(cc3OC)C(=O)N3CCC[C@H]3C=N4)nn2)cc1 | 82.3

Tested on: A-375
Experiment: Cell cycle arrest in human A375 cells assessed as accumulation at sub-G1 phase after 24 hrs by propidium iodide staining-based flow cytometry (reference value: 7.7 +/- 0.1%)
Type: functional
Conditions: not given

Compound | Activity [%]
COc1cc2c(cc1OC/C=C\Cn1cc(-c3ccccc3OC)nn1)N=C[C@@H]1CCCN1C2=O | 11.7
COc1ccc(-c2cn(C/C=C\COc3cc4c(cc3OC)C(=O)N3CCC[C@H]3C=N4)nn2)cc1 | 7.1

Tested on: A2058
Experiment: Cytotoxicity against human A2058 cells assessed as cell survival at 5 uM after 24 hrs by MTT assay relative to control
Type: functional
Conditions: A2058, 24 h, read-out: Survival
Summary of the method: as §1

Compound | viability at 5 µM [%]
COc1cc2c(cc1OC/C=C\Cn1cc(-c3ccccc3OC)nn1)N=C[C@@H]1CCCN1C2=O | 63.1
COc1ccc(-c2cn(C/C=C\COc3cc4c(cc3OC)C(=O)N3CCC[C@H]3C=N4)nn2)cc1 | 42

Tested on: A-375
Experiment: Upregulation of p27 mRNA expression in human A375 cells at 5 uM after 24 hrs by RT-PCR analysis
Type: functional, cell-based
Conditions: not given
Summary of the method: as §4

Compound | Activity
COc1cc2c(cc1OC/C=C\Cn1cc(-c3ccccc3OC)nn1)N=C[C@@H]1CCCN1C2=O | Active
COc1ccc(-c2cn(C/C=C\COc3cc4c(cc3OC)C(=O)N3CCC[C@H]3C=N4)nn2)cc1 | Active

Tested on: HEK-293T
Experiment: Cytotoxicity against human 293T cells assessed as cell survival at 5 uM after 24 hrs by MTT assay relative to control
Type: functional
Conditions: read-out: Survival
Summary of the method: as §1

Compound | viability at 5 µM [%]
COc1cc2c(cc1OC/C=C\Cn1cc(-c3ccccc3OC)nn1)N=C[C@@H]1CCCN1C2=O | 51.1
COc1ccc(-c2cn(C/C=C\COc3cc4c(cc3OC)C(=O)N3CCC[C@H]3C=N4)nn2)cc1 | 46.7

Tested on: A-375
Experiment: Induction of apoptosis in human A375 cells at 5 uM after 24 hrs by AnnexinV-FITC/propidium iodide staining-based fluorimetric analysis (reference value: 2.6%)
Type: functional
Conditions: not given

Compound | Activity [%]
COc1cc2c(cc1OC/C=C\Cn1cc(-c3ccccc3OC)nn1)N=C[C@@H]1CCCN1C2=O | 11.1
COc1ccc(-c2cn(C/C=C\COc3cc4c(cc3OC)C(=O)N3CCC[C@H]3C=N4)nn2)cc1 | 12.1

Tested on: not listed separately
Experiment: Cytotoxicity against human RPMI7951 cells assessed as cell survival at 5 uM after 24 hrs by MTT assay relative to control
Type: functional
Conditions: RPMI-7951, 24 h, read-out: Survival
Summary of the method: as §1

Compound | viability at 5 µM [%]
COc1cc2c(cc1OC/C=C\Cn1cc(-c3ccccc3OC)nn1)N=C[C@@H]1CCCN1C2=O | 75.1
COc1ccc(-c2cn(C/C=C\COc3cc4c(cc3OC)C(=O)N3CCC[C@H]3C=N4)nn2)cc1 | 66.4

Tested on: Ca9-22
Experiment: Cytotoxicity against human Ca9-22 cells assessed as cell survival at 5 uM after 24 hrs by MTT assay relative to control
Type: functional
Conditions: Ca9-22, 24 h, read-out: Survival
Summary of the method: as §1

Compound | viability at 5 µM [%]
COc1cc2c(cc1OC/C=C\Cn1cc(-c3ccccc3OC)nn1)N=C[C@@H]1CCCN1C2=O | 105
COc1ccc(-c2cn(C/C=C\COc3cc4c(cc3OC)C(=O)N3CCC[C@H]3C=N4)nn2)cc1 | 55.5

Tested on: A-375
Experiment: Cytotoxicity against human A375 cells assessed as cell survival at 5 uM after 24 hrs by MTT assay relative to control
Type: functional
Conditions: A-375, 24 h, read-out: Survival
Summary of the method: as §1

Compound | viability at 5 µM [%]
COc1cc2c(cc1OC/C=C\Cn1cc(-c3ccccc3OC)nn1)N=C[C@@H]1CCCN1C2=O | 58.4
COc1ccc(-c2cn(C/C=C\COc3cc4c(cc3OC)C(=O)N3CCC[C@H]3C=N4)nn2)cc1 | 38.7

Tested on: A-375
Experiment: Induction of apoptosis in human A375 cells assessed as increase in Bad protein level at 5 uM after 24 hrs by Western blotting analysis
Type: functional, cell-based
Conditions: not given
Summary of the method: as §2

Compound | Activity
COc1cc2c(cc1OC/C=C\Cn1cc(-c3ccccc3OC)nn1)N=C[C@@H]1CCCN1C2=O | Active
COc1ccc(-c2cn(C/C=C\COc3cc4c(cc3OC)C(=O)N3CCC[C@H]3C=N4)nn2)cc1 | Active
